The text below walks through data of ChEMBL document CHEMBL2331334, “Hybrid furoxanyl N-acylhydrazone derivatives as hits for the development of neglected diseases drug candidates” (Eur J Med Chem, 2013).

Converted amounts (≈) assume the structure as drawn. A value given as a limit tells only on which side of the number the result lay.

Test system in one experiment: not listed separately
As to the kind of experiment: Selectivity index, ratio of IC50 for mouse J774.1 cells to MIC for multidrug-resistant Mycobacterium tuberculosis clinical isolate. The experiment is classed as functional.
Settings: not given
The procedure, abridged:
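Cytotoxicity: J774.1 macrophages in DMEM with 4 mM L-glutamine and 10% heat-inactivated FCS, seeded at 5 × 10^4/well, attached 48 h at 37 °C, 5% CO2. Exposed 48 h to 12.5–400.0 µM compound or vehicle. MTT at 0.1 mg/mL final for 3 h, formazan dissolved in DMSO/glycine buffer pH 10.5, A560 read. IC50 by linear regression, divided by the MIC against the same MTB strain.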
With `Cc1nc2ccccn2c1C(=O)N/N=C/c1c(-c2ccccc2)no[n+]1[O-]`, the “Selectivity Index” value amounted to 6.5.

In the case of `Cc1[nH]cnc1C(=O)N/N=C/c1ccc2no[n+]([O-])c2c1`, the “Selectivity Index” value came out at 1.5.

Take `O=C(N/N=C/c1ccc2no[n+]([O-])c2c1)c1cccnc1`: the “Selectivity Index” value turned out to be 1.4.

Take `O=C(N/N=C/c1c(-c2ccccc2)no[n+]1[O-])c1cccnc1`: the “Selectivity Index” value was 10.

In the case of `O=C(N/N=C/c1ccc2no[n+]([O-])c2c1)c1ccncc1`, the “Selectivity Index” value is reported as 12.

Regarding `Cc1nc2ccccn2c1C(=O)N/N=C/c1ccc2no[n+]([O-])c2c1`, the “Selectivity Index” value came to 3.7.

Consider `O=C(N/N=C/c1ccc2nonc2c1)c1cccnc1`, for which the “Selectivity Index” value was found to be 5.

Turning to `O=C(N/N=C/c1c(-c2ccccc2)no[n+]1[O-])c1ccncc1`, the “Selectivity Index” value is on record as more than 40.

On to `NNC(=O)c1ccncc1` [ISONIAZID], for which the “Selectivity Index” value is given as more than 9.

A further experiment concerns Mycobacterium tuberculosis. The experiment is described as follows: Antimycobacterial activity against multidrug-resistant Mycobacterium tuberculosis clinical isolate assessed as growth inhibition after 5 days by MTT assay. The settings on record: 120 h. The experiment is classed as functional. The procedure, abridged: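 MTB inoculum made from 20–30-day slant growth in Tween 80/0.2% BSA, adjusted to McFarland No. 1, then diluted in 7H9GC broth (Middlebrook 7H9, glycerol, Casitone, OADC). Final inoculum about 1.2 × 10^6 CFU/mL. Compounds taken from DMSO stock to final 0.4–25 in broth, with a DMSO control. Plates run 5 days at 37 °C, then tetrazolium (MTT)–Tween 80 added for a further 24 h at 37 °C. Read-out is MIC.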
Regarding `Cc1c(C(=O)N/N=C/c2cccc(O)c2)no[n+]1[O-]`, the MIC (in general, the smallest concentration in the dilution series that meets the test's criterion for growth inhibition) is more than 95.4 µM.

On to `Cc1c(/C=N/NC(=O)c2no[n+]([O-])c2C)no[n+]1[O-]`, for which the minimal inhibitory concentration (MIC) is more than 93.6 µM.

In the case of `Cc1c(/C=N/NC(=O)c2ccc3c(c2)OCO3)no[n+]1[O-]`, the MIC was more than 86.2 µM.

As to `Cc1c(C(=O)N/N=C/c2ccc(Br)cc2)no[n+]1[O-]`, the MIC was more than 74 µM.

As to `Cc1c(C(=O)N/N=C/c2ccc(C(=O)O)cc2)no[n+]1[O-]`, the MIC was more than 86.2 µM.

As for `Cc1c(C(=O)N/N=C/c2ccccc2O)no[n+]1[O-]`, the MIC was more than 95.4 µM.

As to `COc1cc(/C=N/NC(=O)c2no[n+]([O-])c2C)cc(OC)c1OC`, the MIC was more than 74.4 µM.

As to `COc1cc(/C=N/NC(=O)c2no[n+]([O-])c2C)ccc1O`, the MIC is more than 85.6 µM.

As to `Cc1c(C(=O)N/N=C/c2ccc(N(C)C)cc2)no[n+]1[O-]`, the MIC was more than 86.5 µM.

As to `Cc1c(C(=O)N/N=C/c2c(-c3ccccc3)no[n+]2[O-])no[n+]1[O-]`, the minimum inhibitory concentration (MIC) is more than 75.8 µM.

On to `Cc1nc2ccccn2c1C(=O)N/N=C/c1c(-c2ccccc2)no[n+]1[O-]`, for which the minimal inhibitory concentration (MIC) came out at 8.6 µM (≈ 3.12 µg/mL).

On to `Cc1c(C(=O)N/N=C/c2ccc([N+](=O)[O-])cc2)no[n+]1[O-]`, for which the minimum inhibitory concentration (MIC) is more than 85.9 µM.

In the case of `Cc1c(C(=O)N/N=C/c2ccco2)no[n+]1[O-]`, the minimum inhibitory concentration (MIC) was more than 106 µM.

`Cc1[nH]cnc1C(=O)N/N=C/c1ccc2no[n+]([O-])c2c1`: the MIC stood at 21.9 µM (≈ 6.27 µg/mL).

`O=C(N/N=C/c1ccc2no[n+]([O-])c2c1)c1cccnc1`: the MIC stood at 22.1 µM (≈ 6.26 µg/mL).

With `Cc1c(/C=N/NC(=O)c2ccncc2)no[n+]1[O-]`, the MIC was more than 25.4 µM.

In the case of `Cc1c(C(=O)N/N=C/c2ccc([N+](=O)[O-])o2)no[n+]1[O-]`, the minimum inhibitory concentration (MIC) was determined as 44.5 µM (≈ 12.5 µg/mL).

On to `O=C(N/N=C/c1c(-c2ccccc2)no[n+]1[O-])c1cccnc1`, for which the minimal inhibitory concentration (MIC) worked out at 20.2 µM (≈ 6.25 µg/mL).

Regarding `Cc1[nH]cnc1C(=O)N/N=C/c1c(-c2ccccc2)no[n+]1[O-]`, the minimum inhibitory concentration (MIC) was more than 80.1 µM.

On to `Cc1c(C(=O)N/N=C/c2ccc3no[n+]([O-])c3c2)no[n+]1[O-]`, for which the MIC turned out to be 82.2 µM (≈ 25 µg/mL).

For the compound `O=C(N/N=C/c1ccc2no[n+]([O-])c2c1)c1ccncc1`, the MIC turned out to be 11 µM (≈ 3.12 µg/mL).

Take `COc1ccc(/C=N/NC(=O)c2no[n+]([O-])c2C)cc1OC`: the minimum inhibitory concentration (MIC) was more than 81.6 µM.

For `Cc1c(C(=O)N/N=C/c2ccccn2)no[n+]1[O-]`, the minimum inhibitory concentration (MIC) was more than 101 µM.

As for `Cc1nc2ccccn2c1C(=O)N/N=C/c1no[n+]([O-])c1C`, the MIC was more than 83.3 µM.

`Cc1[nH]cnc1C(=O)N/N=C/c1no[n+]([O-])c1C`: the minimum inhibitory concentration (MIC) is more than 100 µM.

For `Cc1c(C(=O)N/N=C/c2ccc3c(c2)OCO3)no[n+]1[O-]`, the minimum inhibitory concentration (MIC) was more than 86.2 µM.

As for `Cc1nc2ccccn2c1C(=O)N/N=C/c1ccc2no[n+]([O-])c2c1`, the minimum inhibitory concentration (MIC) was found to be 38.6 µM (≈ 13 µg/mL).

Consider `CC(=O)Nc1ccc(/C=N/NC(=O)c2no[n+]([O-])c2C)cc1`, for which the minimal inhibitory concentration (MIC) is more than 82.5 µM.

Consider `Cc1c(/C=N/NC(=O)c2cccnc2)no[n+]1[O-]`, for which the MIC is more than 101 µM.

Consider `O=C(N/N=C/c1c(-c2ccccc2)no[n+]1[O-])c1ccc2c(c1)OCO2`, for which the MIC is more than 71 µM.

Consider `COc1ccc(/C=N/NC(=O)c2no[n+]([O-])c2C)cc1O`, for which the minimum inhibitory concentration (MIC) is more than 85.6 µM.

Turning to `O=C(N/N=C/c1ccc2nonc2c1)c1cccnc1`, the MIC came to 46.8 µM (≈ 12.5 µg/mL).

`Cc1c(/C=N/NC(=O)c2cnn(-c3ccccc3)c2)no[n+]1[O-]`: the MIC was more than 80.1 µM.

For the compound `Cc1c(C(=O)N/N=C/c2ccccc2)no[n+]1[O-]`, the MIC was more than 102 µM.

As to `O=C(N/N=C/c1ccc2no[n+]([O-])c2c1)c1ccc2c(c1)OCO2`, the MIC was more than 76.7 µM.

For `Cc1c(C(=O)N/N=C/c2ccc([N+](=O)[O-])s2)no[n+]1[O-]`, the MIC was 42.1 µM (≈ 12.5 µg/mL).

On to `O=C(N/N=C/c1ccc2nonc2c1)c1ccncc1`, for which the MIC is more than 93.6 µM.

As to `Cc1c(C(=O)N/N=C/c2ccc(C(F)(F)F)cc2)no[n+]1[O-]`, the MIC was more than 79.6 µM.

Consider `O=C(N/N=C/c1c(-c2ccccc2)no[n+]1[O-])c1cnn(-c2ccccc2)c1`, for which the MIC is more than 66.8 µM.

On to `O=C(N/N=C/c1c(-c2ccccc2)no[n+]1[O-])c1ccncc1`, for which the MIC worked out at 10.1 µM (≈ 3.12 µg/mL).

Take `NNC(=O)c1ccncc1` [ISONIAZID]: the MIC was determined as 45.6 µM (≈ 6.25 µg/mL).

Consider `O=C(N/N=C/c1ccc2no[n+]([O-])c2c1)c1cnn(-c2ccccc2)c1`, for which the MIC was more than 17.9 µM.
